Activity calls are given as the source filed them. The rule behind the calls is not given here.
Legend:
[1] = molecular target: T1, RyR1/FKBP12 (Homo sapiens) (UniProt P21817+P62942); experiment: Stabilization of FKBP12/RyR1 protein-protein interaction in human 8220 myoblast-derived myotubes assessed as reversal of SIN1-induced intracellular calcium leakage at 150 nM preincubated for 12 hrs followed by SIN1 stimulation and measured after 6 hrs by fura-2 AM dye based fluorescence assay relative to control; settings: Myotube, time 18.0 hrs
How it was run: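 Immortalized human 8220 myoblasts differentiated 9 days into myotubes, pretreated with compounds at 150 nM for 12 h, then stressed with 5 mM SIN1 for 6 h. Loaded with Fura-2AM ([…]) plus 0.02% pluronic acid, 30 min, 37 °C; calcium from 340/380 nm excitation ratio. Six replicates, ≥4 images each; recovery score = (treated − untreated)/(control − untreated) × 100.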

[2] = molecular target: T1, RyR1/FKBP12 (Homo sapiens); experiment: Stabilization of FKBP12/RyR1 protein-protein interaction in human myotubes assessed as reversal of SIN1-induced reduction in FKBP12/RyR1 co-localization at 150 nM by in situ proximity ligation assay relative to control; design: scale not given: the % may be the effect or the level left; settings: Myotube
How it was run: (§1)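 Human myotubes 7–9 days into differentiation, treated at 150 nM, then 5 mM SIN1 for 30 min; PFA-fixed, anti-RyR1 mouse mAb overnight, Duolink orange PLA, MyHC-FITC and DAPI counterstain. Co-localization spots quantified as % of untreated control; 11–15 fields from 3–4 cultures, ≥8 myotubes per field; one-way ANOVA with Dunnett's test.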

[3] = molecular target: T1, RyR1/FKBP12 (Homo sapiens); experiment: Effect on FKBP12/RyR1 protein-protein interaction in human myotubes by in situ proximity ligation assay; settings: Myotube; how it was run: as §1
[4] = molecular target: T1, RyR1/FKBP12 (Homo sapiens); experiment: Stabilization of FKBP12/RyR1 protein-protein interaction in human myotubes assessed as reversal of SIN1-induced reduction in FKBP12/RyR1 co-localization by measuring increase in FKBP12/RyR1 co-localization at 150 nM by in situ proximity ligation assay relative to control; format: tissue-based; design: scale not given: the % may be the effect or the level left; settings: Myotube; how it was run: as §1
[5] = molecular target: T2, Peptidyl-prolyl cis-trans isomerase FKBP1A (Homo sapiens, UniProt P62942); experiment: Binding affinity to FKBP12 (unknown origin) expressed in HEK293 cells co-expressing FRB assessed as induction of FKBP12-FRB dimerization at […] measured for 15 mins by nano-glo live cell reagent based luminescence assay
How it was run: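 HEK293 cells on poly-D-lysine, transfected with FRB-LgBiT and FKBP-SmBiT vectors (12.5 ng/mL each); assayed 20–24 h later in CO2-independent medium with Nano-Glo Live Cell Reagent at 37 °C. Compound added alone at […]; dimerization luminescence (RLU) followed over time, each addition recorded 15 min.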

[6] = molecular target: T2, Peptidyl-prolyl cis-trans isomerase FKBP1A; experiment: Binding affinity to FKBP12 (unknown origin) expressed in HEK293 cells co-expressing FRB assessed as inhibition of rapamycin-induced FKBP12-FRB dimerization measured after 25 mins by nano-glo live cell reagent based luminescence assay

T2 sequence (P62942 whole entry): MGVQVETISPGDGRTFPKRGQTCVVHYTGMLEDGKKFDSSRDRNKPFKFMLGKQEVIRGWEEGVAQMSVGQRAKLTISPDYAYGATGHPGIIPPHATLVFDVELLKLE

Activity [1] | Structure (SMILES) | further results
Active | COc1cccc(SCc2cn([C@@H](Cc3ccccc3)C(=O)O)nn2)c1 | 
inactive | O=C(O)[C@@H](Cc1ccccc1)n1cc(CSc2cccc(C(F)(F)F)c2)nn1 | 
Active | COc1cccc(SCc2cn([C@H](Cc3ccccc3)C(=O)O)nn2)c1 | 
Active | O=C(O)[C@@H](Cc1ccc(O)cc1)n1cc(CSc2cccc(C(F)(F)F)c2)nn1 | 
Active | COc1cccc(SCc2cn([C@H](CC(C)C)C(=O)O)nn2)c1 | 
Active | CCC[C@H](C(=O)O)n1cc(CSc2cccc(OC)c2)nn1 | 
inactive | O=C(O)[C@H](Cc1ccc(O)cc1)n1cc(CSc2cccc(C(F)(F)F)c2)nn1 | 

The remaining lines, values behind:

Structure (SMILES) | Activity [1] | further results
Cc1ccc(SCCc2cn(CC(=O)O)nn2)cc1 | < 90% | 
COc1ccc2c(c1)CN(C)CCS2 | Active | Activity [2]: 56%; Activity [3]: inactive; Activity [4]: 84%
CC(C)(C)OC(=O)NCCCC[C@@H](C(=O)O)n1cc(CSc2cccc(Cl)c2)nn1 | inactive | 
COc1ccc(SCc2cn(CC(=O)O)nn2)cc1 | < 90% | 
O=C(O)Cn1cc(CSc2c(F)c(F)cc(F)c2F)nn1 | < 90% | 
COc1cccc(SCc2cn(C(C)(C)C(=O)O)nn2)c1 | < 90% | 
O=C(O)Cn1cc(CSc2ccccc2)nn1 | < 90% | 
O=C(O)Cn1cc(CSc2cccc(Cl)c2)nn1 | inactive | 
COc1cccc(SCc2cn(CC(=O)O)nn2)c1 | < 90% | Activity [2]: 46%; Activity [5]: inactive; IC50 [6]: 3.32 µM; Activity [3]: inactive

Reference: ChEMBL document CHEMBL4732161, “Discovery of a novel family of FKBP12 "reshapers" and their use as calcium modulators in skeletal muscle under nitro-oxidative stress” (Eur J Med Chem, 2021)
